Test: Toxicity liver stage against HepG2, at 10uM
Format: cell-based
Parameters: test concentration 10 uM, cell line HepG2-A16-CD81EGFP
Details: human, HepG2-A16-CD81EGFP cells; read-out: INHIBITION
How it was run: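 Uninfected HepG2-A16-CD81EGFP cells, 3 × 10^3 per well, 1536-well, plated on prespotted compound at 10 μM final, parasite-free screening media added to match infected plates; puromycin 10 μM positive, DMSO 0.5% negative; run in parallel with 48 h PbLuc assay at 37 °C, 5% CO2; viability by CellTiter-Glo luminescence, normalized to controls.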

| SMILES | cytotoxicity at 10 µM |
| --- | --- |
| CC(C)(C)S(=O)(=O)CCNC(=O)c1cnc(-c2ccccc2)nc1 | 2.92% |
| CCc1ncncc1C(=O)N1CCN(Cc2ccsc2)CC1 | 0.956% |
| CSC(C)(C)CNC(=O)NC1CCSCC1 | 17.5% |
| CS(=O)(=O)N[C@@H]1CCN(Cc2cccnc2)[C@H]1Cc1cccnc1 | -70.2% |
| COC[C@@]12CCC[C@@H]1CN(C(=O)CN(C)C)C2 | 4.84% |
| CN1CCN(S(=O)(=O)c2cccc(F)c2)Cc2cccnc21 | -110% |
| CC(C)N1CCOC(Cc2nn3c(Cc4ccccc4)nnc3s2)C1 (stereo unspecified) | -6.53% |
| c1cnn(Cc2cnc3n2CCN(CC2CCCCC2)C3)c1 | -78.8% |
| c1ccc(-c2nc3c(c(NCCn4ccnn4)n2)CCNCC3)nc1 | -51.1% |
| Cc1ccccc1CCCN(C)S(C)(=O)=O | 5.41% |
| CCn1cc(C(=O)NCc2csc(C3CC3)n2)c(C)n1 | 27.4% |
| Cc1nn(C)c(C)c1CN(Cc1cccn1-c1ccccn1)C(C)C | 0.936% |
| CCC(NC(=O)CC1CCN(CC)CC1)c1cn2cccnc2n1 (stereo unspecified) | 2.46% |
| COc1ccccc1OC1CCN(Cc2cnc(N(C)C)nc2)CC1 | -10.9% |
| Cc1csc(N2CCN(C(=O)C(C(C)C)n3cncn3)CC2)n1 (stereo unspecified) | -13.1% |
| CNC(=O)c1ccc(C(=O)N2CCCC(n3nc(C)cc3C)C2)cn1 (stereo unspecified) | -5.61% |
| CCc1cc(CN(C)Cc2nc(-c3sccc3C)oc2C)on1 | -3.81% |
| CCc1nn(C)c2[nH]nc(NC(=O)c3cccnc3OC)c12 | -8.98% |
| C=C(C)CN1CCC(n2cc(C3CCCC3)nn2)CC1 | 4.98% |
| CCC(CO)N(Cc1ccccn1)C(=O)c1ccc(C)c(Cl)c1 (stereo unspecified) | -0.054% |
| COCC(NC(=O)c1cc(NC(C)=O)ccc1Cl)c1ccccn1 (stereo unspecified) | -12.1% |

| SMILES | cytotoxicity at 10 µM |
| --- | --- |
| CN1CCCC1(CCCc1cccnc1)C(=O)NCc1nccn1C (stereo unspecified) | 0.732% |
| CCn1c(NCc2ccccc2)nc2c(C)nn(C)c2c1=O | 10.6% |
| CN(C)CC(=O)N1CC[C@H]2OCC[C@@]2(COCC2CC2)C1 | 0.165% |
| Cc1cnc(NS(=O)(=O)c2cccc(C#N)c2)s1 | 15% |
| CN1CCN(Cc2ccccc2CNC(=O)c2ccc(Cl)cc2F)CC1 | 15.5% |
| CCOC(=O)[C@]12CCCN(Cc3nccs3)C[C@H]1CN(CCOC)C2 | 1.36% |
| CCN(CC)C(=O)c1ccn(COc2cccc(Cl)c2Cl)n1 | 49.4% |
| CC[C@@]1(O)CCN(C(=O)c2ccc(CN3CCCCCC3)cc2)C[C@H]1O | 8.44% |
| CCc1ccc2nc(-c3cnn(C)c3)cc(C(=O)N3CCOCC3)c2c1 | -2.96% |
| C[C@@H]1CN(C(=O)NC2CC2)C[C@]12CCN(c1ccsc1)C2=O | 0.77% |
| O=C(CC1=CSC2=NCCN12)N1CCCC(CCc2cccc(F)c2)C1 (stereo unspecified) | 5.21% |
| N#Cc1ccccc1C(=O)N1C[C@H](CO)C[C@H](CN2CCCC2)C1 | -17% |
| NC(=O)C1CCN(C(=O)CCSCc2ccc(Cl)c(Cl)c2)CC1 | -1.35% |
| Cc1ccc(-c2cc(C(=O)NC(C)C(=O)N3CCCCC3)on2)cc1 (stereo unspecified) | -7.17% |
| CCCS(=O)(=O)N1CCC(Nc2c(F)cc(C#N)cc2F)CC1 | 1.34% |
| CCOCCCC(=O)Nc1ccc(OCc2noc(C3CC3)n2)cc1 | 44.4% |
| c1cc(N2CCOCC(Cc3ccc4[nH]ccc4c3)C2)ncn1 (stereo unspecified) | -15.9% |
| CCOc1ccccc1C(=O)NC(CC(=O)O)c1cccs1 (stereo unspecified) | -11.4% |
| CCNC(=O)NC1CCN(c2ccc(S(=O)(=O)CC)cc2)CC1 | 7.89% |
| COc1c(C)cnc(CN2CCCC2Cn2nc(C)nc2C)c1C (stereo unspecified) | -3.21% |
| CC(C)OCCCNC(=O)CS(=O)(=O)Cc1ccc(C(C)(C)C)cc1 | 4.92% |

| SMILES | cytotoxicity at 10 µM |
| --- | --- |
| CC(C)NC(=O)CN(C)C1CCN(c2ccc(Cl)cn2)CC1 | 3.5% |
| Cc1nc(C)n(CC2CCCN2Cc2nc3ccccc3o2)n1 (stereo unspecified) | -5.62% |
| Cc1c(C)n(CC(O)CN2CCN(CCO)CC2)c2c(Cl)cccc12 (stereo unspecified) | -12.9% |
| CC(c1ccccc1)n1c(SCC(=O)O)nnc1-c1ccn[nH]1 (stereo unspecified) | -0.0682% |
| Cc1ccc(C(=O)N2CC[C@H]3O[C@@H](c4noc(C)n4)C[C@H]3C2)o1 | 1.92% |
| COC(=O)NCC(=O)NC1CC(C)(C)Cc2oc(C)cc21 (stereo unspecified) | -20.8% |
| CCc1sc(-c2nnc(CNC(C)Cn3cc(C)cn3)o2)cc1C (stereo unspecified) | 0.493% |
| CC(C)c1ccc(O)c(C(=O)NCc2nncn2C)c1 | -3% |
| COc1ccc(CN2C[C@@H]3COC[C@H](N4CCN(C)CC4)[C@@H]3C2)cc1 | -85.6% |
| COc1ccccc1-c1ncc(CN2C[C@H](O)[C@@H](N3CCCC3)C2)s1 | -6.34% |
| CCC(C)NC(=O)c1ccc(NC(=O)CCc2ccncc2)c(C)c1 (stereo unspecified) | 4.31% |
| Cc1nc[nH]c1CN1CCN(C(=O)c2cccs2)[C@H]2CS(=O)(=O)C[C@H]21 | -0.0714% |
| Cc1cc(C)cc(OCC(O)CN2CCN(c3nccs3)CC2)c1 (stereo unspecified) | -7.32% |
| Cc1cccc(-c2nc(CN3CCCC3Cn3cc(C)cn3)no2)c1 (stereo unspecified) | -1.82% |
| Cc1ncc2c(n1)CCN(C(C(N)=O)c1ccccc1)C2 (stereo unspecified) | -2.62% |
| O=C(c1cccn1-c1ccc2c(c1)OCCO2)N1CCCC1 | -9.42% |
| CS(=O)(=O)Nc1cccc(CNC(=O)CCC(=O)c2cccs2)c1 | 1.73% |
| CCn1nc(C(=O)N2CCCC2c2noc(C)n2)ccc1=O (stereo unspecified) | 4.99% |
| O=C(COCCOc1ccccc1)N1CCCC(n2ccnc2)C1 (stereo unspecified) | -19.6% |
| CCN1CCN(C(=O)C2CCOC2)c2ccccc21 (stereo unspecified) | 2.54% |
| Cc1nc(C)c(CC(=O)N2CCCN(CC3CC3)C(C(C)C)C2)c(=O)[nH]1 (stereo unspecified) | -153% |

| SMILES | cytotoxicity at 10 µM |
| --- | --- |
| CN(C(=O)CCNC(=O)NC1CCCCC1)c1ccccc1 | -0.575% |
| Cn1c(-c2ccccc2Cl)nc2cc(C(=O)NC(CO)CO)cnc21 | -10.8% |
| CCN(CC1CCOC1)C(=O)NCc1nnc2n1CCC2 (stereo unspecified) | 13.6% |
| Cn1nc(Cn2ccnc2)c2c1CN(C(=O)c1ccc[nH]1)C2 | -62.7% |
| CCCc1nnc(NCCc2noc(C3CCCC3)n2)o1 | 20.2% |
| CC(C)CC(C)N(C)Cc1nnc(-c2ccco2)o1 (stereo unspecified) | 6.07% |
| CCCNC(=O)NC(=O)CN(CC(C)O)c1ccccc1 (stereo unspecified) | -2.48% |
| Cn1cc(C2CCCN2CC(=O)N(CCC#N)Cc2ccco2)cn1 (stereo unspecified) | -6.18% |
| CCOc1ccc(CC(=O)N2CCCC2c2cc(C)on2)cc1 (stereo unspecified) | -46% |
| CC(C)C(=O)N1CCCC1C(=O)Nc1cc(C(F)(F)F)ccc1F (stereo unspecified) | -0.359% |
| Cc1nc(C(NC(=O)CC(F)(F)F)c2ccc(Cl)cc2)no1 (stereo unspecified) | 9.83% |
| O=C1N(CC2CCC2)CCCC12CCN(S(=O)(=O)c1cccnc1)C2 (stereo unspecified) | 9.94% |
| CC(C)OC[C@H]1CCC[C@]12CN(S(=O)(=O)c1cn(C)cn1)CCO2 | 5.19% |
| CC(C)OCc1ncn2c1CN(Cc1nccs1)CCC2 | -83.6% |
| Cc1nn(C)c(C)c1CN(C)C1CCN(c2ncnc3[nH]cnc23)CC1 | -76.7% |
| Cc1[nH]ccc1C(=O)N1CCOCC12CCCC2 | 4.14% |
| Cn1c(C(F)(F)F)nn(CCNC(=O)CSCc2ccccc2)c1=O | -24% |
| Cc1nc2ccccc2nc1CN1CCOC(Cn2cccn2)C1 (stereo unspecified) | 1.1% |
